Where two headings read alike, the source gives them in different places. Residues, ends and D or L forms follow the SMILES beside them. *: point of attachment. Cbz = O=C(OCc1ccccc1)*
What was measured:
[1] = biological target: ChT-L active center of the proteasome (NMR) (Heterocephalus glaber, UniProt G5ASK0); experiment: Peptidolytic assay, ChT-L activity, naked mole-rat liver subcellular fractions; type: biochemical
[2] = biological target: T1, ChT-L active center of the proteasome (mouse) (Mus musculus, UniProt O55234); experiment: Peptidolytic assay, ChT-L activity, mouse liver subcellular fractions; type: biochemical
T1 sequence (O55234 60-264): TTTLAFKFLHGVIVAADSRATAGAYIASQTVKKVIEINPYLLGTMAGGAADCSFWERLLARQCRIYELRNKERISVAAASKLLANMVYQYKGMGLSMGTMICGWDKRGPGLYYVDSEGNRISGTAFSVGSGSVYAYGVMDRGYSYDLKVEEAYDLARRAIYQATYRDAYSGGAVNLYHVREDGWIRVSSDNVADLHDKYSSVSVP

[3] = biological target: T-L active center of the proteasome (NMR) (Heterocephalus glaber, UniProt A0A0P6JE03); experiment: Peptidolytic assay, T-L activity, naked mole-rat liver subcellular fractions; type: biochemical; details: read-out: T-L IC50 NMR, cytosolic fraction, ± S.E.
[4] = biological target: T2, T-L active center of the proteasome (mouse) (Mus musculus, UniProt P70195); experiment: Peptidolytic assay, T-L activity, mouse liver subcellular fractions; type: biochemical
T2 sequence (P70195 44-277): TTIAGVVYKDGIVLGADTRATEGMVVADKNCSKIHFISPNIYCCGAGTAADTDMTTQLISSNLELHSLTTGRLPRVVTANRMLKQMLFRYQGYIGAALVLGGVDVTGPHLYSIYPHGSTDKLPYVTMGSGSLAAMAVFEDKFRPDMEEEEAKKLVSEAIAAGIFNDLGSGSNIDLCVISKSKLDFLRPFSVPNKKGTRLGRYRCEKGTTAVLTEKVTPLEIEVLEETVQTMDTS
Method in brief: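 Female mice aged 4–6 months; liver split into cytosolic, microsomal and nuclear fractions. T-L activity was read with a fluorogenic AMC peptide, against an AMC standard curve, as pmol AMC/min/μg protein. Inhibitor classes were titrated: boronate 5nM–10μM, lactone 0.2μM–8μM, aldehyde and vinyl sulfone 10μM–250μM. IC50 was taken as 50% activity loss, from exponential-decay or sigmoidal fits.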

[5] = biological target: human 26S proteasome [h26S] (Homo sapiens, UniProt P20618+P28074); experiment: ChT-L activity of purified human 26S proteasome with supernatants or fractions; type: biochemical; details: 10 nM BZ
[6] = system: ProtNMR (naked mole-rat partially purified proteasome); type: biochemical, Heterocephalus glaber
[7] = biological target: T3, ProtMS (mouse partially purified proteasome) (Mus musculus, UniProt O55234); type: biochemical
T3 sequence (O55234 60-264): T1 sequence (O55234 60-264)

[8] = system: naked mole-rat proteasome (ChT-L activity) with HSPs of NMR cytosol/supernatant; type: biochemical, Heterocephalus glaber; details: for effect on inhibition resistance / sensitivity to inhibition: NMR cytosolic fraction or SNNMR + Prot, 20 μM MG132
Method in brief: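 HSP antibodies (anti-HSP72, -HSP40, -HSP25 or -HSP90; 10pg to 400pg, serially diluted in PBS/50% glycerol) or small-molecule HSP72 inhibitors (25nM to 1000nM; 10μM to 1000μM) added to NMR cytosolic lysate or 100,000xg supernatant. Incubated 1hr at 30°C with 1mM ATP. Human 26S or partially purified NMR proteasome then added. ChT-L activity read with Suc-LLVY-AMC ± 20μM MG132, as pmol AMC/min/μg protein.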

[9] = system: human 26S proteasome [h26S] in SNNMR; type: biochemical; details: h26S in SNNMR challenged with MG132
Method in brief: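 Naked mole-rat liver cytosolic lysate or its high-speed supernatant was incubated at 30°C for 1hr with 1mM ATP plus anti-chaperone antibodies (HSP72, HSP40, HSP25, HSP90; 10pg–400pg) or HSP72 inhibitors (25nM–1000nM or 10μM–1000μM). Purified human 26S proteasome was then added, and ChT-L activity was read with Suc-LLVY-AMC ± 20μM MG132.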

[10] = ChT-L IC50 Ms, cytosolic fraction, ± S.E.
[11] = sample ProtNMR + FT, 20 μM MG132
[12] = sample ProtNMR + FT, 50 μM MG132
[13] = sample ProtNMR + R, 20 μM MG132
[14] = sample ProtNMR + R, 50 μM MG132
[15] = sample ProtNMR + SN, 20 μM MG132
[16] = sample ProtNMR + SN, 50 μM MG132
[17] = sample ProtMS + FT, 20 μM MG132
[18] = sample ProtMS + FT, 50 μM MG132
[19] = sample ProtMS + SN, 20 μM MG132
[20] = sample ProtMS + SN, 50 μM MG132

## CC(C)CC(C=CS(C)(=O)=O)NC(=O)[C@H](CC(C)C)NC(=O)[C@H](CC(C)C)NC(=O)CCCCCNC(=O)CCCCCNC(=O)CCCCCNC(=O)CC12CC3CC(CC(C3)C1)C2 (stereo partly drawn) [Adh (VS), adamantane-acetyl-(6-aminohexanoyl)3-(leucinyl)3-vinyl-(methyl)-sulfone]
[1]; cytosolic extracts
  ChT-L IC50 in naked mole-rat relative to mouse cytosolic extracts: 22 fold
[1]; read-out: ChT-L IC50 NMR, cytosolic fraction, liver, ± S.E.
  IC50: 125 ± 5.6 µM
[2]; read-out: ChT-L IC50 Ms, cytosolic fraction, ± S.E.
  IC50: 5.56 ± 1.57 µM
[3]
  IC50: 80.6 ± 2.5 µM
[4]; read-out: T-L IC50 Ms, cytosolic fraction, ± S.E.
  IC50: 16.2 ± 1.9 µM

## CC(C)C[C@H](NC(=O)[C@H](Cc1ccccc1)NC(=O)c1cnccn1)B(O)O [BZ, bortezomib]
[5]; h26S without fr.23
  ablation of ChT-L activity of h26S: 75%
[5]; in the presence of fr. 23
  reduction of ChT-L activity of h26S: 30%

## CC(=O)N[C@@H](CSC(=O)[C@]1([C@@H](O)C(C)C)NC(=O)[C@H](C)[C@@H]1O)C(=O)O [LC, lactacystin]
[2]; [10]
  IC50: 0.156 ± 0.005 µM

## CC(C)C[C@@H](C=O)NC(=O)[C@H](CC(C)C)NC(=O)[C@H](CC(C)C)NC(=O)OCc1ccccc1 [MG132, N-(benzyl-oxycarbonyl) leucinyl-leucinyl-leucinal] (Cbz-Leu-Leu-Leu-aldehyde)
[2]; [10]
  IC50: 8.22 ± 2.75 µM
[2]; ChT-L IC50 Ms, microsomal fraction
  IC50: 0.99 µM
[2]; ChT-L IC50 Ms, nuclear fraction, ± S.E.
  IC50: 4.6 ± 1.62 µM
[4]; T-L IC50 Ms, cytosolic fraction, ± S.E.
  IC50: 14.6 ± 4.4 µM
[4]; T-L IC50 Ms, microsomal fraction
  IC50: 6.63 µM
[4]; T-L IC50 Ms, nuclear fraction, ± S.E.
  IC50: 12.8 ± 4.7 µM
[6]; sample ProtNMR + FT (flow-through), 10 μM MG132
  ChT-L activity, Mean ± SE: 40 ± 18 pmol AMC/min/μg protein
[6]; sample ProtNMR + FT, 10 μM MG132
  % Inhibition: 83.1%
[6]; [11]
  % Inhibition: 88.6%
  ChT-L activity, Mean ± SE: 27 ± 18 pmol AMC/min/μg protein
[6]; [12]
  % Inhibition: 93.2%
  ChT-L activity, Mean ± SE: 16 ± 13 pmol AMC/min/μg protein
[6]; sample ProtNMR + R (retentate), 10 μM MG132
  ChT-L activity, Mean ± SE: 542 ± 181 ^# pmol AMC/min/μg protein
[6]; sample ProtNMR + R, 10 μM MG132
  % Inhibition: 31.0%
[6]; [13]
  % Inhibition: 39.0%
  ChT-L activity, Mean ± SE: 479 ± 146 ^# pmol AMC/min/μg protein
[6]; [14]
  % Inhibition: 51.8%
  ChT-L activity, Mean ± SE: 378 ± 104 ^# pmol AMC/min/μg protein
[6]; sample ProtNMR + SN (NMR supernatant), 10 μM MG132
  ChT-L activity, Mean ± SE: 488 ± 58 ^# pmol AMC/min/μg protein
[6]; sample ProtNMR + SN, 10 μM MG132
  % Inhibition: 51.7%
[6]; [15]
  % Inhibition: 50.6%
  ChT-L activity, Mean ± SE: 499 ± 71 ^# pmol AMC/min/μg protein
[6]; [16]
  % Inhibition: 67.7%
  ChT-L activity, Mean ± SE: 327 ± 104 ^# pmol AMC/min/μg protein
[6]; sample ProtNMR, 10 μM MG132
  % Inhibition: 86.0%
  ChT-L activity, Mean ± SE: 72 ± 13 pmol AMC/min/μg protein
[6]; sample ProtNMR, 20 μM MG132
  % Inhibition: 91.6%
  ChT-L activity, Mean ± SE: 43 ± 0.3 pmol AMC/min/μg protein
[6]; sample ProtNMR, 50 μM MG132
  % Inhibition: 95.5%
  ChT-L activity, Mean ± SE: 23 ± 1.0 pmol AMC/min/μg protein
[7]; sample ProtMS + FT (flow-through), 10 μM MG132
  ChT-L activity, Mean ± SE: 17 ± 0.3 pmol AMC/min/μg protein
[7]; sample ProtMS + FT, 10 μM MG132
  inhibition at 10 µM: 85.5%
[7]; [17]
  ChT-L activity, Mean ± SE: 15 ± 3.0 pmol AMC/min/μg protein
  inhibition at 20 µM: 87.2%
[7]; [18]
  ChT-L activity, Mean ± SE: 3.0 ± 1.9 pmol AMC/min/μg protein
  inhibition at 50 µM: 97.4%
[7]; sample ProtMS + R (retentate), 10 μM MG132
  ChT-L activity, Mean ± SE: 178 ± 72 ^# pmol AMC/min/μg protein
[7]; sample ProtMS + R, 10 μM MG132
  inhibition at 10 µM: 36.9%
[7]; sample ProtMS + R, 20 μM MG132
  ChT-L activity, Mean ± SE: 172 ± 70 ^# pmol AMC/min/μg protein
  inhibition at 20 µM: 39%
[7]; sample ProtMS + R, 50 μM MG132
  ChT-L activity, Mean ± SE: 89 ± 12 ^# pmol AMC/min/μg protein
  inhibition at 50 µM: 68.4%
[7]; sample ProtMS + SN (NMR supernatant), 10 μM MG132
  ChT-L activity, Mean ± SE: 126 ± 22 ^# pmol AMC/min/μg protein
[7]; sample ProtMS + SN, 10 μM MG132
  inhibition at 10 µM: 52.1%
[7]; [19]
  ChT-L activity, Mean ± SE: 116 ± 20 ^# pmol AMC/min/μg protein
  inhibition at 20 µM: 55.9%
[7]; [20]
  ChT-L activity, Mean ± SE: 84 ± 34 ^# pmol AMC/min/μg protein
  inhibition at 50 µM: 68.1%
[7]; sample ProtMS, 10 μM MG132
  ChT-L activity, Mean ± SE: 25 ± 0.1 pmol AMC/min/μg protein
  inhibition at 10 µM: 87.6%
[7]; sample ProtMS, 20 μM MG132
  ChT-L activity, Mean ± SE: 17 ± 0.2 pmol AMC/min/μg protein
  inhibition at 20 µM: 91.5%
[7]; sample ProtMS, 50 μM MG132
  ChT-L activity, Mean ± SE: 11 ± 0.1 pmol AMC/min/μg protein
  inhibition at 50 µM: 94.5%

## N#Cc1ccc(COC[C@H]2O[C@@H](n3c(NCc4ccc(Cl)c(Cl)c4)nc4c(N)ncnc43)[C@H](O)[C@@H]2O)cc1 [VER155008]
[8]
  effect on inhibition resistance / sensitivity to inhibition: did not disrupt the inhibition resistance
[8]; titration 25nM to 1000nM
  effect on proteasome activity associated with SNNMR: had no effect
[9]
  effect on inhibition resistance: did not disrupt the inhibition resistance

## NS(=O)(=O)C#Cc1ccccc1 [pifithrin-μ]
[8]
  effect on inhibition resistance / sensitivity to inhibition: attenuated resistance to inhibition

Reference: publication PMC4829350 (Biochimica et biophysica acta, 2014)
